Test results from ChEMBL document CHEMBL1124520, “New kelatorphan-related inhibitors of enkephalin metabolism: improved antinociceptive properties” (J Med Chem, 1989).

Experiments:
[1] = Inhibition of dipeptidyl amino peptidase activity in rat brain with 10 nM [3H]Leu-enkephalin as substrate; type: tissue-based
Method in brief: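 Membrane-bound dipeptidylaminopeptidase purified from rat brain. Preincubated 15 min at 25 °C in 50 mM Tris-HCl with or without inhibitor. […] IC50 by log-probit over five inhibitor concentrations; mean ± SEM, three independent experiments.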

Aminopeptidase N = target: T1, Aminopeptidase N (Sus scrofa, UniProt P15145); experiment: Inhibition of Aminopeptidase N activity in pig kidney with 10 nM [3H]Leu-enkephalin as substrate; type: tissue-based
T1 sequence (P15145 whole entry): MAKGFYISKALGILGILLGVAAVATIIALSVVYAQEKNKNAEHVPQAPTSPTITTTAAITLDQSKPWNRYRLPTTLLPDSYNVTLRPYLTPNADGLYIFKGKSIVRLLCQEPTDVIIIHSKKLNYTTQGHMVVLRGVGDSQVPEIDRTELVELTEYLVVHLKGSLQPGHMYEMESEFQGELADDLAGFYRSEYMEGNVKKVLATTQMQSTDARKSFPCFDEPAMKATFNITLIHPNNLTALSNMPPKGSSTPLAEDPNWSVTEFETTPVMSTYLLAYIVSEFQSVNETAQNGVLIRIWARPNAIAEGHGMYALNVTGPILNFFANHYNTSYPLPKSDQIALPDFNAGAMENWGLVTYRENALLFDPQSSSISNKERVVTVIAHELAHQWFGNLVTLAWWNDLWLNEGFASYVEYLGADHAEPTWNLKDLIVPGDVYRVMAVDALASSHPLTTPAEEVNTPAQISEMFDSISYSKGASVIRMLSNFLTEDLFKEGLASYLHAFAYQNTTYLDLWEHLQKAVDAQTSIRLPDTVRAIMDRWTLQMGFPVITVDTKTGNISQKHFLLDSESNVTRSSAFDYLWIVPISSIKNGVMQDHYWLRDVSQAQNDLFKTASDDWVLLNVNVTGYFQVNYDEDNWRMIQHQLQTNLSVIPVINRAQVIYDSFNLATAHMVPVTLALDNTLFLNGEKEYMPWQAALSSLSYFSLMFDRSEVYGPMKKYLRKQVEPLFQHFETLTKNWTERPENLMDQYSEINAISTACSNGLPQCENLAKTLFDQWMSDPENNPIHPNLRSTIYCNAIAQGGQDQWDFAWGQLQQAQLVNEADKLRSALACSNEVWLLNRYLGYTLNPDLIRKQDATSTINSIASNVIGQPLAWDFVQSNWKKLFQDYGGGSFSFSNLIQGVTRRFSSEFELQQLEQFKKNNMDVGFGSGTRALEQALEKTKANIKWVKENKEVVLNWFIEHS
Method in brief: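 Commercial aminopeptidase N, used unpurified. Enzyme preincubated 15 min at 25 °C with or without rising inhibitor concentrations in 50 mM Tris-HCl. [3H]Leu-enkephalin (Km 50 μM) added to 10 nM final. Stopped after 30 min with HCl; tritiated metabolites separated on polystyrene beads. IC50 from log-probit of five concentrations, mean ± SEM of three independent experiments.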

Neprilysin = target: T2, Neprilysin (Oryctolagus cuniculus, UniProt P08049); experiment: Inhibition of neutral endopeptidase activity in rabbit kidney with 20 nM [3H]D-Ala2-Leu-enkephalin as substrate
T2 sequence (P08049 whole entry): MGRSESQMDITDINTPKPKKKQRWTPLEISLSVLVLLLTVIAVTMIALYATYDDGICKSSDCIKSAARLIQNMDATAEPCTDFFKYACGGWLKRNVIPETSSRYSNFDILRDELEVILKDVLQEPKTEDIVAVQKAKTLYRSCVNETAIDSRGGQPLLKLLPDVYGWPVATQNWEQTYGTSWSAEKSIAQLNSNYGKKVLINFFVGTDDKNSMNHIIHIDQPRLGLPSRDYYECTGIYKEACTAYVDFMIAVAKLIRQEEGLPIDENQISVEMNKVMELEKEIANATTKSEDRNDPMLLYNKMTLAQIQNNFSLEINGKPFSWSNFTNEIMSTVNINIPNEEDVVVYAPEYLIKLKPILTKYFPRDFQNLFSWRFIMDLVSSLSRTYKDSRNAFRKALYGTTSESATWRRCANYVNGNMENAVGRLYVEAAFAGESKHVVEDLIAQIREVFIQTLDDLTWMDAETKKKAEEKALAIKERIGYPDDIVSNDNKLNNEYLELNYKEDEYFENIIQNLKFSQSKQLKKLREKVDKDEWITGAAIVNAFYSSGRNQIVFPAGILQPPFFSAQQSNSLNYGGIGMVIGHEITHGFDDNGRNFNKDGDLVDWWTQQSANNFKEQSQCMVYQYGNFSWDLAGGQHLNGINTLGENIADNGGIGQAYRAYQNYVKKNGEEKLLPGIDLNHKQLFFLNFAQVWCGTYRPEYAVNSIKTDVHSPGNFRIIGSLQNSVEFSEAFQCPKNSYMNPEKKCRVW
Method in brief: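 NEP purified to homogeneity from rabbit kidney, 1 pmol/100 μL final, preincubated 15 min at 25 °C in 50 mM Tris-HCl with or without inhibitor. [3H]-D-Ala2-Leu-enkephalin (Km 30 μM) added at 20 nM final. Reaction stopped at 30 min with 0.5 M HCl; products separated on polystyrene beads. IC50 from log-probit of five concentrations, mean ± SEM of three experiments.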

Mus musculus = experiment: Analgesic effect when injected intracerebroventricularly at 50 (microg); type: functional
Method in brief: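 Male Swiss mice (23–25 g), icv dose of 50 μg in 10 μL saline, n = 10 per group. Hot plate at 55 ± 0.5 °C; jump latency read 15 min after injection, cutoff 240 s. Compared with vehicle controls by ANOVA and Bonferroni test. % analgesia = (experimental − control latency)/(240 s − control latency).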

O=C(O)CNC(=O)C(CC(=O)NO)Cc1ccccc1 (configuration not stated)
IC50 [1]: 21 nM | IC50 (Aminopeptidase N): 2000 nM

O=C(CC(Cc1ccccc1)C(=O)NC(Cc1ccccc1)C(=O)O)NO (configuration not stated)
IC50 (Aminopeptidase N): 130 nM

CC(CC(=O)O)NC(=O)C(CC(=O)NO)Cc1ccccc1 (stereo in doubt; 6)
IC50 [1]: 10 nM | IC50 (Aminopeptidase N): 445 nM | IC50 (Neprilysin): 2 nM | Analgesia (Mus musculus): 20.5% | Latency time (Mus musculus): 124 s

O=C(O)C[C@H](Cc1ccccc1)NC(=O)[C@@H](CC(=O)NO)Cc1ccccc1 (racemic)
IC50 [1]: 0.46 nM | IC50 (Aminopeptidase N): 22.5 nM | IC50 (Neprilysin): 3 nM | Analgesia (Mus musculus): 68.2% | Latency time (Mus musculus): 193.7 s

O=C(O)CCCCNC(=O)C(CC(=O)NO)Cc1ccccc1 (configuration not stated)
IC50 [1]: 250 nM | IC50 (Aminopeptidase N): 500 nM | IC50 (Neprilysin): 51.5 nM

CN(C(=O)C(CC(=O)NO)Cc1ccccc1)C(Cc1ccccc1)C(=O)O (configuration not stated)
IC50 [1]: 2.3 nM | IC50 (Aminopeptidase N): 120 nM | IC50 (Neprilysin): 150 nM

O=C(O)C[C@H](NC(=O)[C@H](CC(=O)NO)Cc1ccccc1)c1ccccc1
IC50 [1]: 7.2 nM | IC50 (Aminopeptidase N): 400 nM | IC50 (Neprilysin): 3 nM

O=C(O)CCCNC(=O)C(CC(=O)NO)Cc1ccccc1 (configuration not stated)
IC50 [1]: 150 nM | IC50 (Aminopeptidase N): 1500 nM | IC50 (Neprilysin): 27.5 nM

O=C(O)C[C@H](NC(=O)[C@@H](CC(=O)NO)Cc1ccccc1)c1ccccc1 (racemic)
IC50 [1]: 2.6 nM | IC50 (Aminopeptidase N): 32.5 nM | IC50 (Neprilysin): 2.9 nM | Analgesia (Mus musculus): 62.1% | Latency time (Mus musculus): 184.8 s

O=C(CC(Cc1ccccc1)C(=O)NCC(Cc1ccccc1)C(=O)O)NO (configuration not stated)
IC50 [1]: 2.5 nM | IC50 (Aminopeptidase N): 71.5 nM | IC50 (Neprilysin): 1.8 nM | Analgesia (Mus musculus): 39.4% | Latency time (Mus musculus): 151.8 s

CC(CNC(=O)C(CC(=O)NO)Cc1ccccc1)C(=O)O (configuration not stated)
IC50 [1]: 23 nM | IC50 (Aminopeptidase N): 360 nM | IC50 (Neprilysin): 2.3 nM | Analgesia (Mus musculus): 46.6% | Latency time (Mus musculus): 162.3 s

CC(NC(=O)C(CC(=O)NO)Cc1ccccc1)C(C)C(=O)O (stereo in doubt; 11A)
IC50 [1]: 10.5 nM | IC50 (Neprilysin): 26.5 nM

O=C(O)CCNC(=O)C(CC(=O)NO)Cc1ccccc1 (configuration not stated)
IC50 [1]: 36 nM | IC50 (Aminopeptidase N): 670 nM | IC50 (Neprilysin): 2.4 nM | Analgesia (Mus musculus): 21.5% | Latency time (Mus musculus): 125.3 s

CC(NC(=O)C(CC(=O)NO)Cc1ccccc1)C(C)C(=O)O (stereo in doubt; 11B)
IC50 [1]: 17.5 nM | IC50 (Neprilysin): 13 nM

CC(CC(=O)O)NC(=O)C(CC(=O)NO)Cc1ccccc1 (stereo in doubt; C)
IC50 [1]: 0.9 nM | IC50 (Aminopeptidase N): 350 nM | IC50 (Neprilysin): 1.7 nM

O=C(O)C[C@H](Cc1ccccc1)NC(=O)[C@H](CC(=O)NO)Cc1ccccc1
IC50 [1]: 28.5 nM | IC50 (Aminopeptidase N): 1430 nM | IC50 (Neprilysin): 7.6 nM

C[C@H](NC(=O)[C@@H](CC(=O)NO)Cc1ccccc1)C(=O)O [KELATORPHAN]
Analgesia (Mus musculus): 50% | Latency time (Mus musculus): 167.2 s
